Like-named read-outs stand apart in the source and are kept apart here.
Experiments:
human GSK-3β = human GSK-3β (Homo sapiens, UniProt P49841); assay: In vitro GSK-3β inhibition: phosphorylation of primed substrate; assay type: biochemical
15 kinases = assay: Selectivity studies against 15 kinases; assay type: biochemical; conditions: 15 kinases (Supporting Information)
C57BL/6J male mice [1] = assay: Amphetamine–chlordiazepoxide locomotor hyperactivity procedure; assay type: in vivo
C57BL/6J male mice [2] = assay: Prepulse inhibition of the acoustic startle response; assay type: in vivo; conditions: 30 min pretreatment
How it was run: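 Male C57BL/6J mice given test compound (10 or 25 mgkg−1) or vehicle i.p. in 10% DMSO, 30 min before testing. 5 min habituation to 70 dB background noise, then six startle-alone trials. Ten blocks of randomized null, 120 dB startle, prepulse (4/8/12 dB above background)+startle, and prepulse-alone trials. PPI = [1−(prepulse+startle)/startle amplitude]×100%. n=8–14 per group; repeated-measures ANOVA.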

ClockΔ19 mutant mice = assay: Locomotor activity in CLOCK mutant mice; assay type: in vivo; conditions: 12.5 mgkg^−1 i.p. once a day for five days, 2 h recording
CYP1A2 = molecular target: T1, CYP1A2 (Homo sapiens, UniProt P05177); assay: Cytochrome P450 inhibition; assay type: in vitro ADME; conditions: up to 10 μM of 3a
T1 sequence (P05177 1-516): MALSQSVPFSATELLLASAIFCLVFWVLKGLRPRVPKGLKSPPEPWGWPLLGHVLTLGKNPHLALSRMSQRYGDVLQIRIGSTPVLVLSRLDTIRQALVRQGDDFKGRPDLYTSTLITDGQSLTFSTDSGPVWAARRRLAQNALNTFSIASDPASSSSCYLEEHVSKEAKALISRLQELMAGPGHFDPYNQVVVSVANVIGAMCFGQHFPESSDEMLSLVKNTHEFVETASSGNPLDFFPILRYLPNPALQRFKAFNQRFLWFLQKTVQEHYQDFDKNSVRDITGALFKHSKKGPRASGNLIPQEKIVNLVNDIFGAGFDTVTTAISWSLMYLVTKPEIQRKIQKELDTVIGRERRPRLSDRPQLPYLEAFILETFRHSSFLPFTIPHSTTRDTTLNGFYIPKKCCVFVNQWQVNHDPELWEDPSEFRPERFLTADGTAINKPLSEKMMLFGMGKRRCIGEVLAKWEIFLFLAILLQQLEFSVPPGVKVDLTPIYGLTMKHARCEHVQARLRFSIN

CYP2B6 = molecular target: T2, CYP2B6 (Homo sapiens, UniProt P20813); assay: Cytochrome P450 inhibition; assay type: in vitro ADME; conditions: up to 10 μM of 3a
T2 sequence (P20813 1-491): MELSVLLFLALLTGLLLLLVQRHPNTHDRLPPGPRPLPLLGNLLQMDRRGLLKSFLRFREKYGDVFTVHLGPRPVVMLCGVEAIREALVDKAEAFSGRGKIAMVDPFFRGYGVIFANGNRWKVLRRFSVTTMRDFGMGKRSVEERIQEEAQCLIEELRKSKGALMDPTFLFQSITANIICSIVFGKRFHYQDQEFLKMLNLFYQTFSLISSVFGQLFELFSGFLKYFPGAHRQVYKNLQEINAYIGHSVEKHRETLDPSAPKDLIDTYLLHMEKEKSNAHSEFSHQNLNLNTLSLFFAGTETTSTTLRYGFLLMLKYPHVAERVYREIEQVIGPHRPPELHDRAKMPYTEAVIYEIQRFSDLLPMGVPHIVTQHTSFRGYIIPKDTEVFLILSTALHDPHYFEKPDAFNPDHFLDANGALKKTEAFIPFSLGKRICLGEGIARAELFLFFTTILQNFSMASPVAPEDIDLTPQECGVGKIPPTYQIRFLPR

CYP2C9 = CYP2C9 (Homo sapiens, UniProt P11712); assay: Cytochrome P450 inhibition; assay type: in vitro ADME; conditions: up to 10 μM of 3a
Chain of CYP2C9 (P11712 whole entry): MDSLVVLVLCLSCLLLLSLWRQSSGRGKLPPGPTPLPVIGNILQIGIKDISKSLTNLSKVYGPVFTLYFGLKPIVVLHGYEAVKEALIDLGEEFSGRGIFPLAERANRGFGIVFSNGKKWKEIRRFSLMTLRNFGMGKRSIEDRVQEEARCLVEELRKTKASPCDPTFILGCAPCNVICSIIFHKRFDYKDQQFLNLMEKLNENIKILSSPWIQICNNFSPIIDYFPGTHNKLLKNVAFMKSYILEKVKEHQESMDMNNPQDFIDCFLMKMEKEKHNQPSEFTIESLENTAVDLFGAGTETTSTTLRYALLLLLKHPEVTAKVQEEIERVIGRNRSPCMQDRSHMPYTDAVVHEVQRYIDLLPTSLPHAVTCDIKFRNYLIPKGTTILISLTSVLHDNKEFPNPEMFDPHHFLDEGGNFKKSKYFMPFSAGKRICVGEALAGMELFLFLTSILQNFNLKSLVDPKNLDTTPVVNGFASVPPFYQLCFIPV

CYP2C19 = CYP2C19 (Homo sapiens, UniProt P33261); assay: Cytochrome P450 inhibition; assay type: in vitro ADME; conditions: up to 10 μM of 3a
Chain of CYP2C19 (P33261 whole entry): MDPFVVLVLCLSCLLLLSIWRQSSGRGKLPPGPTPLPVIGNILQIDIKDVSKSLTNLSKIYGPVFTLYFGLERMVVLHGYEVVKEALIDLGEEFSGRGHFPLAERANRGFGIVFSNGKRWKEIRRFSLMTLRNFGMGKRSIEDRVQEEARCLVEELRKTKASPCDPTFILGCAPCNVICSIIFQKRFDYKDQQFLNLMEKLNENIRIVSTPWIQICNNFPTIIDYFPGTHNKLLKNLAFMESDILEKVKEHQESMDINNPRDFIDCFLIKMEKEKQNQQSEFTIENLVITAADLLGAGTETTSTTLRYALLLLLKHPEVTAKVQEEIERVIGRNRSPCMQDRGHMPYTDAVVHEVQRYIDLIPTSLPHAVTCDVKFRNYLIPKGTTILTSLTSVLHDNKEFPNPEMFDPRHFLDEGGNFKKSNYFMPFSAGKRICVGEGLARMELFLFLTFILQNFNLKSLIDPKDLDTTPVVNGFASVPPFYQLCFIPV

CYP2D6 = CYP2D6 (Homo sapiens, UniProt P10635); assay: Cytochrome P450 inhibition; assay type: in vitro ADME; conditions: up to 10 μM of 3a
Chain of CYP2D6 (P10635 whole entry): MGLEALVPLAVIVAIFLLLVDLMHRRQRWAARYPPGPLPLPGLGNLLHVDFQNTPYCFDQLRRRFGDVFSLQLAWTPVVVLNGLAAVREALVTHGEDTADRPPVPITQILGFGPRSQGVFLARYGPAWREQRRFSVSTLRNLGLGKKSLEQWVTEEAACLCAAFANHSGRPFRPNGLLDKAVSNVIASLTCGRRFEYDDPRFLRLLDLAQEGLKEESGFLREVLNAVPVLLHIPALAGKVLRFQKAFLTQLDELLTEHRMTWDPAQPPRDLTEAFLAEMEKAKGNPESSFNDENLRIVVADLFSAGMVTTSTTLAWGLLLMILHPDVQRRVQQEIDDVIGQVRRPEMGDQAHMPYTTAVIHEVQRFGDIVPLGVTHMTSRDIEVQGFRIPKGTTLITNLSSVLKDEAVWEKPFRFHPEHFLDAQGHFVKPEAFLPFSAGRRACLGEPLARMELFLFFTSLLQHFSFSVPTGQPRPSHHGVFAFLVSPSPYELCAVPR

CYP3A4 = CYP3A4 (Homo sapiens, UniProt P08684); assay: Cytochrome P450 inhibition; assay type: in vitro ADME; conditions: up to 10 μM of 3a
Chain of CYP3A4 (P08684 whole entry): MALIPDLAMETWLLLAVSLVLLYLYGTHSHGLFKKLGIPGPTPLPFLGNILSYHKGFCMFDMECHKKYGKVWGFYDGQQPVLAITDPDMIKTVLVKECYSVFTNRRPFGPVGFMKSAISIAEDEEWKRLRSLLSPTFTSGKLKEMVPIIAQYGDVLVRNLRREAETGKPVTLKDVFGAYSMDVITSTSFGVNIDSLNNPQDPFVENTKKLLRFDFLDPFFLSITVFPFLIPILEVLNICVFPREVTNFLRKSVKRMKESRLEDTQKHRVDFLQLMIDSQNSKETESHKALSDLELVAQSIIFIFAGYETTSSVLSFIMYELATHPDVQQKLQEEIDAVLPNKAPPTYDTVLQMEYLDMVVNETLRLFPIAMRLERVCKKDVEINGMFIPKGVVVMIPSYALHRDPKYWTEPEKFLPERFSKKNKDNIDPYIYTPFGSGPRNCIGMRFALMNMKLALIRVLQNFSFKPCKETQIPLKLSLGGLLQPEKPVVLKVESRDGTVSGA

[3] = Human liver microsomal stability; assay type: in vitro ADME; conditions: 60 min, 1 and 10 μM
[4] = Mouse liver microsomal stability; assay type: in vitro ADME; conditions: 60 min, 1 and 10 μM
[5] = Aqueous solubility, HPLC-based method; assay type: physicochemical
[6] = primed substrate 20 μm, 10 μm ATP, tested at Reaction Biology Inc.

Chain of human GSK-3β (P49841 whole entry): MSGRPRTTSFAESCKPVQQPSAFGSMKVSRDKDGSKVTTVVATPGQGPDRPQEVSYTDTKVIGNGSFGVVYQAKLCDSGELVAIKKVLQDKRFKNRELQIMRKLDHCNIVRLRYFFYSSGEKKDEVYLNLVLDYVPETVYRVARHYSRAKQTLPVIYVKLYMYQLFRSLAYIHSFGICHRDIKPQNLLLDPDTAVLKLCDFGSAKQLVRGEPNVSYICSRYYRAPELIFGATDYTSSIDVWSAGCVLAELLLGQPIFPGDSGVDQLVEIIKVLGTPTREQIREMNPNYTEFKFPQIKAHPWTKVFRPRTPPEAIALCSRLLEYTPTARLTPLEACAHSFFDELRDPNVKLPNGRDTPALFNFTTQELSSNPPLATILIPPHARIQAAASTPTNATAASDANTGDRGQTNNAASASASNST

## O=C1NC(=O)C(c2cn(C3CCN(Cc4ccncc4)CC3)c3ccccc23)=C1c1coc2ccccc12 [Compound 3j, 3-Benzofuran-3-yl-4-[1-(1-pyridin-4-ylmethyl-piperidin-4-yl)-1H-indol-3-yl]-pyrrole-2,5-dione]
Human GSK-3β
  IC50: 65 ± 4 nM

## COc1cccc2c(C3=C(c4cn(C5CCNCC5)c5ccc(F)cc45)C(=O)NC3=O)coc12 [Compound 3g, 3-(5-Fluoro-1-piperidin-4-yl-1H-indol-3-yl)-4-(7-methoxy-benzo-furan-3-yl)-pyrrole-2,5-dione]
Human GSK-3β
  IC50: 28 ± 4 nM

## O=C1NC(=O)C(c2cn(C3CCNCC3)c3ccc(F)cc23)=C1c1coc2ccccc12 [Compound 3d, 3-Benzofuran-3-yl-4-(5-fluoro-1-piperidin-4-yl-1H-indol-3-yl)-pyr-role-2,5-dione]
Human GSK-3β; [6]
  IC50: 30 ± 4 nM

## NCC(=O)N1CCC(n2cc(C3=C(c4coc5ccccc45)C(=O)NC3=O)c3ccccc32)CC1 [Compound 3p, 3-{1-[1-(2-Amino-acetyl)-piperidin-4-yl]-1H-indol-3-yl}-4-benzofuran-3-yl-pyrrole-2,5-dione]
Human GSK-3β
  IC50: 55 ± 2 nM

## O=C1NC(=O)C(c2cn(C3CCN(C(=O)c4ccccn4)CC3)c3ccccc23)=C1c1coc2ccccc12 [Compound 3l, 3-Benzofuran-3-yl-4-{1-[1-(pyridine-2-carbonyl)-piperidin-4-yl]-1H-indol-3-yl}-pyrrole-2,5-dione]
Human GSK-3β
  IC50: 6 ± 1 nM

## CN1CCC(n2cc(C3=C(c4coc5ccccc45)C(=O)NC3=O)c3ccccc32)CC1 [Compound 3h, 3-Benzofuran-3-yl-4-[1-(1-methyl-piperidin-4-yl)-1H-indol-3-yl]-pyrrole-2,5-dione]
Human GSK-3β
  IC50: 155 ± 2 nM

## O=C1NC(=O)C(c2cn(C3CCN(C(=O)c4cccnc4)CC3)c3ccccc23)=C1c1coc2ccccc12 [Compound 3m, 3-Benzofuran-3-yl-4-{1-[1-(pyridine-3-carbonyl)-piperidin-4-yl]-1H-indol-3-yl}-pyrrole-2,5-dione]
Human GSK-3β
  IC50: 8 ± 2 nM

## O=C1NC(=O)C(c2cn(C3CCNCC3)c3ccc(Cl)cc23)=C1c1coc2ccccc12 [Compound 3e, 3-Benzofuran-3-yl-4-(5-chloro-1-piperidin-4-yl-1H-indol-3-yl)-pyr-role-2,5-dione]
Human GSK-3β; [6]
  IC50: 272 ± 27 nM

## O=C1NC(=O)C(c2cn(C3CCN(C(=O)N4CCOCC4)CC3)c3ccccc23)=C1c1coc2ccccc12 [Compound 3k, 3-Benzofuran-3-yl-4-{1-[1-(morpholine-4-carbonyl)-piperidin-4-yl]-1H-indol-3-yl}-pyrrole-2,5-dione]
Human GSK-3β
  IC50: 10 ± 2 nM

## O=C1NC(=O)C(c2cn(C3CCNCC3)c3ccccc23)=C1c1coc2ccccc12 [Compound 3a, 3-Benzofuran-3-yl-4-(1-piperidin-4-yl-1H-indol-3-yl)-pyrrole-2,5-dione]
Human GSK-3β
  IC50: 67 ± 6 nM
15 kinases
  kinase selectivity: reasonably selective amongst other kinases with the exception of PKA and PKC-b2
C57BL/6J male mice [1]; 3 mgkg^−1 i.p., 5 min pretreatment
  activity in the Amph/CDP assay: not active
C57BL/6J male mice [1]; doses higher than 10 mgkg^−1
  baseline locomotor activity: reductions in baseline locomotor activity
C57BL/6J male mice [2]; 10 mgkg^−1 i.p.
  prepulse inhibition (PPI): not active
C57BL/6J male mice [2]; 25 mgkg^−1 i.p.
  prepulse inhibition (PPI): enhanced PPI
ClockΔ19 mutant mice
  locomotor hyperactivity in response to novelty (beam breaks): attenuation of the locomotor hyperactivity
CYP1A2
  CYP1A2 inhibition: ≤ 30%
CYP2B6
  CYP2B6 inhibition: ≤ 30%
CYP2C9
  CYP2C9 inhibition: ≤ 30%
CYP2C19
  CYP2C19 inhibition: ≤ 30%
CYP2D6
  CYP2D6 inhibition: ≤ 30%
CYP3A4
  CYP3A4 inhibition: ≤ 30%
[3]
  compound remained after incubation with liver microsomes: more than 83%
[4]
  compound remained after incubation with liver microsomes: more than 83%
[5]
  aqueous solubility: 196 mgL^−1

## O=C1NC(=O)C(c2cn(C3CCN(Cc4ccccn4)CC3)c3ccccc23)=C1c1coc2ccccc12 [Compound 3i, 3-Benzofuran-3-yl-4-[1-(1-pyridin-2-ylmethyl-piperidin-4-yl)-1H-indol-3-yl]-pyrrole-2,5-dione]
Human GSK-3β
  IC50: 110 ± 4 nM

## Cc1nonc1C(=O)N1CCC(n2cc(C3=C(c4coc5ccccc45)C(=O)NC3=O)c3ccccc32)CC1 [Compound 3q, 3-Benzofuran-3-yl-4-{1-[1-(4-methyl-furazan-3-carbonyl)-piperidin-4-yl]-1H-indol-3-yl}-pyrrole-2,5-dione]
Human GSK-3β
  IC50: 25 ± 2 nM

## COc1ccc2c(C3=C(c4cn(C5CCNCC5)c5ccccc45)C(=O)NC3=O)coc2c1 [Compound 3b, 3-(6-Methoxy-benzofuran-3-yl)-4-(1-piperidin-4-yl-1H-indol-3-yl)-pyrrole-2,5-dione]
Human GSK-3β
  IC50: 629 ± 32 nM

## O=C1NC(=O)C(c2cn(C3CCN(C(=O)c4ccncc4)CC3)c3ccccc23)=C1c1coc2ccccc12 [Compound 3n, 3-Benzofuran-3-yl-4-{1-[1-(pyridine-4-carbonyl)-piperidin-4-yl]-1H-indol-3-yl}-pyrrole-2,5-dione]
Human GSK-3β
  IC50: 4 ± 1 nM

## O=C1NC(=O)C(c2cn(C3CCNCC3)c3ccc(Br)cc23)=C1c1coc2ccccc12 [3 f, 3-Benzofuran-3-yl-4-(5-bromo-1-piperidin-4-yl-1H-indol-3-yl)-pyr-role-2,5-dione]
Human GSK-3β; [6]
  IC50: 684 ± 17 nM

## COc1cccc2c(C3=C(c4cn(C5CCNCC5)c5ccccc45)C(=O)NC3=O)coc12 [Compound 3c, 3-(7-Methoxy-benzofuran-3-yl)-4-(1-piperidin-4-yl-1H-indol-3-yl)-pyrrole-2,5-dione]
Human GSK-3β
  IC50: 134 ± 5 nM

## O=C1NC(=O)C(c2cn(C3CCN(C(=O)c4cnccn4)CC3)c3ccccc23)=C1c1coc2ccccc12 [Compound 3o, 3-Benzofuran-3-yl-4-{1-[1-(pyrazine-2-carbonyl)-piperidin-4-yl]-1H-indol-3-yl}-pyrrole-2,5-dione]
Human GSK-3β
  IC50: 4 ± 1 nM

Reference: paper PMC3428230 (ChemMedChem, 2011)
